From publication PMC10570129 (iScience, 2023) come the findings set out here.

In one assay the target is PahS. The experiment in a line: SPR, PAHs injected over PahS sensor chip. Type of assay: binding, Cycloclasticus sp. P1. The conditions noted are these: read-out: KD of PahS for PAH, 20°C. The gist of the method:
(§1)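 Biacore T200 SPR. The PahS protein, at 30 μg/mL in 10 mM sodium acetate (pH 5.5), was covalently immobilised on an L1 chip by primary amine coupling. Each PAH was diluted to 50 μM in PBS running buffer containing 5% DMSO. It was injected for 120 s at 30 μL/min. PAH-free running buffer served as the negative control.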
(Surface plasmon resonance follows binding to a sensor surface in real time, without labels.)

For the next assay, the target named is PahP. The experiment in a line: SPR, PAHs injected over PahP sensor chip. Type of assay: binding, Cycloclasticus sp. P1. Conditions: read-out: KD of PahP for PAH.
Assay [1] has as its target mutated PahS (Leu370‒Ala370, Leu444‒Ala444, Ala452‒Gly452). The experiment in a line: SPR, PAHs on site-mutated PahS. In kind it is binding, Cycloclasticus sp. P1. The conditions noted are these: range over three mutated proteins and five PAHs. The gist of the method: as §1
Assay [2] has as its target mutated PahP (Tyr42‒Gly42, Leu135‒Ala135, Tyr-215‒Ala215, Leu-254‒Ala254). The experiment in a line: SPR, PAHs on site-mutated PahP. In kind it is binding, Cycloclasticus sp. P1. The conditions noted are these: range over mutated PahP and five PAHs. In short, it runs like this:
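Biacore T200 SPR. PahP protein was diluted in 10 mM sodium acetate (pH 5.5) and amine-coupled to a CM5 chip. PAHs were diluted to 50 μM in PBS running buffer with 5% DMSO. They were injected over the PahP surface for 120 s at 30 μL/min. Running buffer without PAH was the negative control.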

In another assay the test system is PahP binding to PahS. The experiment in a line: SPR, PahP bound to PAH in advance, injected over PahS sensor chip. On the set-up: species or system Cycloclasticus sp. P1. Conditions: PahP binds PAH first.
For assay [3], the target named is PahP and PahR of the PahK-PahP and PahK-PahR reporter cells. The experiment in a line: FRET or BRET. For orientation: Bioluminescence resonance energy transfer reports proximity on the nanometre scale.
For assay [4], the target named is PahP-YFP (Cycloclasticus sp. P1). The experiment in a line: FRET or BRET.
Assay [5] has as its target PahP (Cycloclasticus sp. P1). The experiment in a line: SPR.
Assay [6] deals with PahR (Cycloclasticus sp. P1). The experiment in a line: SPR.
The target of assay [7] is PahP (Cycloclasticus sp. P1). The experiment in a line: SPR. The source holds these as a separate data set.
In assay [8] the target is PahP (Cycloclasticus sp. P1). The experiment in a line: SPR. This is another data set of the same source.
Assay [9] addresses PahK (Cycloclasticus sp. P1). The experiment in a line: SPR.

Like-named read-outs stand apart in the source and are kept apart here.

What is called Kd is the concentration at which binding is half-saturated.

Consider `c1ccc2cc3ccccc3cc2c1` [anthracene], for which the Kd on PahS amounted to 0.0217 µM; at PahP, 0.041 µM. Moreover, the “KD of the mutated PahS proteins with PAHs” value in assay [1] is 10^−3 to 10^−4 M. For the same molecule, the “KD of site-mutated PahP with PAHs” value in assay [2] is recorded as 10^−3 to 10^−4 M.

On to `c1ccc2c(c1)Cc1ccccc1-2` [fluorene], for which the Kd on PahS came to 0.179 µM; at PahP, 0.0174 µM. For the same molecule, in [1], the “KD of the mutated PahS proteins with PAHs” value was 10^−3 to 10^−4 M. Moreover, in assay [2], the “KD of site-mutated PahP with PAHs” value was 10^−3 to 10^−4 M.

In the case of `c1ccc2ccccc2c1` [naphthalene], the Kd at PahS was 0.0146 µM; on PahP, 0.0053 µM. Further, the “KD of the mutated PahS proteins with PAHs” value in [1] is on record as 10^−3 to 10^−4 M. Further, in [2], the “KD of site-mutated PahP with PAHs” value is reported as 10^−3 to 10^−4 M.

For `c1ccc2c(c1)ccc1ccccc12` [phenanthrene], the Kd amounted to 0.0214 µM on PahS and 0.0196 µM on PahP. Also, the “KD of the mutated PahS proteins with PAHs” value in assay [1] is listed as 10^−3 to 10^−4 M. Further, the “KD of site-mutated PahP with PAHs” value in assay [2] was 10^−3 to 10^−4 M. Moreover, in the assay on PahP binding to PahS, the “binding affinity of PahP with PahS compared to that without PAH” value was “lowered”.

`c1cc2ccc3cccc4ccc(c1)c2c34` [pyrene]: the Kd at PahS was 0.0211 µM; on PahP, 0.0144 µM. The “KD of the mutated PahS proteins with PAHs” value in [1] was 10^−3 to 10^−4 M. In addition, in [2], the “KD of site-mutated PahP with PAHs” value was 10^−3 to 10^−4 M. Also, the “binding affinity of PahP with PahS compared to that without PAH” value with PahP binding to PahS is reported as “lowered”.

CFP-PahK (natural protein) gave an FRET efficiency in assay [3] of 16.7 to 21.4%.

For the molecule CFP-PahS (natural protein), the FRET efficiency in assay [4] worked out at 19.7%.

For the molecule PahK (natural protein), the Kd in assay [5] was 0.0098 µM; in assay [6], 0.0189 µM.

Regarding PahS (natural protein), the Kd turned out to be 0.00212 µM in [7]; 0.00297 µM in [8]; 174 µM in [9]; 0.092 µM in [5]; 119 µM in assay [6].
